Data set [1] addresses T1, HLA-A*02:01 (Homo sapiens, UniProt P04439, D140Y/D185E/D98H/E176V/E277Q/G131W/G231S/I119V/I121R/I166T/I218V/L300P/L318F/N151K/N90K/P208A/P217A/Q86G/Q94H/R138H/R169H/T345S). The class given is binding. The note with it: for peptide exchange (in words): NA9 for NV9-FITC on A2, 25 °C.
The test system of another data set is A2/NA9. Description: Thermal stability by nanoscale differential scanning fluorimetry, A2/NA9. On the set-up: species or system human. Particulars: for destabilization of A2 complex (in words): ethanediol, 20% DMSO, Table S5. A digest of the protocol:
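Refolded, SEC-purified HLA-A2/peptide complex, 4 µM in citrate-phosphate buffer pH 7.6 (187.3 mM Na₂HPO₄, 6.35 mM citric acid). Mixed 1:1 with solvent or dipeptide at 2x test concentration in the same buffer, giving 2 µM complex. nanoDSF in capillaries: ex 280 nm, em 330 and 350 nm, ramp 1.0 °C/min from 15 or 20 °C to 80 °C.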
For orientation: DSF heats the sample and reads unfolding from a dye or from intrinsic fluorescence.

Data set [2] addresses T1, HLA-A*02:01. It is filed as binding.
For another data set, the target named is HLA-A*24:02 (Homo sapiens, UniProt P04439, D101N/D140Y/D185E/E176V/E190D/F33S/G103R/G107R/I119L/I121M/I306V/K335N/L105A/L180Q/L300P/N151K/N90K/Q86E/Q94H/R106L/R138H/R89G/T104I/T345S/V100E/W191G/Y123F). It is filed as binding. Particulars: pre-bound TLn9, ethanol vs 10 mM GF, 25 °C. A digest of the protocol: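 Complex (300 nM final) preincubated 15 min with the test compound or 10 mM dipeptide in 50 mM HEPES, 150 mM NaCl, pH 7.5. FITC-labeled incoming peptide added at 100 nM final. Exchange followed in real time by fluorescence anisotropy (ex 494 nm, em 517 nm) at 25 °C.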

Another data set deals with HLA-B*07:02 (Homo sapiens, UniProt P01889). The class given is binding. The note with it: pre-bound APGIRDHESA
A further data set concerns the target H-2K^b (Mus musculus, UniProt P01901). It is filed as binding, murine. The note with it: pre-bound FAPGNYPAL
In a further data set the test system is β2m. Description: Thermal stability by nanoscale differential scanning fluorimetry, β2m. Further details: species or system human.
For another data set, the system named is A2/IV9. In words: Thermal stability by nanoscale differential scanning fluorimetry, A2/IV9. On the set-up: species or system human. Particulars: no reagent.
For data set [3], the target named is disulfide-stabilized HLA-A*02:01 (Y84C/A139C) (Homo sapiens, UniProt P04439, D140Y/D185E/D98H/E176V/E277Q/G131W/G231S/I119V/I121R/I166T/I218V/L300P/L318F/N151K/N90K/P208A/P217A/Q86G/Q94H/R138H/R169H/T345S/A163C/Y108C). The class given is binding.
For data set [4], the target named is disulfide-stabilized HLA-A*02:01 (Y84C/A139C) / beta-2 microglobulin, peptide-free (human). Description: fluorescence polarisation.
In the next data set the test system is A2/NV9. In words: Thermal stability by nanoscale differential scanning fluorimetry, A2/NV9. Further details: species or system human. Particulars: no reagent.

By ΔTm is commonly meant the change in melting temperature against a reference sample.

Read-outs that look alike come from different tables or passages of the source.

For `CCCO` [1-propanol], the “peptide exchange (in words)” value on HLA-A*02:01 [1] was “ineffective”.

Consider `CCC(C)O` (stereo not shown) [2-butanol], for which the “peptide exchange (in words)” value on HLA-A*02:01 [1] is listed as “ineffective”.

For the compound `C[S+](C)[O-]` [DMSO, Dimethylsulfoxide], the “destabilization of A2 complex (in words)” value in the data set on A2/NA9 was “destabilizes to an extent similar to 10% ethanol”.

As for `OCCO` [EDO, 1,2-Ethanediol], the “peptide exchange (in words)” value at HLA-A*02:01 [1] is recorded as “enhanced exchange only to a minor extent”. Moreover, the “destabilization of A2 complex (in words)” value with A2/NA9 is “destabilizes A2 only slightly”.

As for `CCO` [EtOH, Ethanol], the “lower endpoint anisotropy with temperature increase (in words)” value on HLA-A*02:01 [1] (20% ethanol, 25, 32, 37 °C, less A2 available to bind the incoming peptide) is listed as “especially dramatic”. The “peptide exchange (in words)” value on HLA-A*02:01 [1] was 10% ethanol showed an acceleration similar to the dipeptide; on HLA-A*02:01 [2] it was “considerably less than that of 10 mM GM”; on HLA-A*24:02, “dramatically superior to the dipeptide”; on HLA-B*07:02, “also catalyzes exchange”; on H-2K^b, “also catalyzes exchange”. The ΔTm is −16.7 °C in the data set with A2/NA9 (A2/NA9, 20% ethanol vs no reagent) and −20.5 °C in the data set with β2m (β2m, 20% solvent vs no reagent). Further, the Tm with β2m (20% solvent, β2m alone, citrate-phosphate buffer pH 7.6, 1.0 °C/min) turned out to be 45 °C.

As for `CO` [MeOH, Methanol], the “peptide exchange (in words)” value on HLA-A*02:01 [1] is given as 20% methanol was only slightly slower.

As for ILKEPVHGV [IV9], the “Tm of complex compared to β2m alone (in words)” value in the data set on A2/IV9 is given as “not significantly different from those of β2m alone”.

For the compound NLVPKTAMRAVATA [NA9-TAM], the “acceleration of dissociation by 20% ethanol” value in [3] is “about six-fold”.

Compound NLVPK_(TAMRA)VATA (peptide) came in with a fold acceleration of dissociation by 20% ethanol (against no ethanol) in data set [4] of 6 fold.

As for NLVPMVATV [NV9], the “Tm of complex compared to β2m alone (in words)” value in the data set on A2/NV9 was “not significantly different from those of β2m alone”.

These data come from publication PMC9420430 (Current Research in Immunology, 2022).
